Experimental findings from the EternaBench riboswitch data are described below.

The subject of the data set is MS2 coat protein. Briefly: apparent Kd, MS2 coat protein; higher = weaker binding; RNA-MaP array; FMN 200 µM where present. A digest of the protocol: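 Designs on Illumina sequencing-chip clusters, transcribed by stalled E. coli RNA polymerase, were exposed to SNAP-549-labelled MS2 coat protein in doubling steps from 0.7 or 1.5 nM up to 3 µM, without and then with constant ligand. The buffer held 100 mM Tris-HCl pH 7.5, 80 mM KCl, 4 mM MgCl2, BSA, DTT, yeast tRNA and Tween-20. Apparent Kd values are medians of filtered per-cluster binding-curve fits to green signal normalised to red-channel RNA signal and control-cluster median Fmax.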

Where [1] appears, read: designed as: OFF switch for flavin mononucleotide, no ligand.
[2] abbreviates: ligand present: flavin mononucleotide, designed as: OFF switch for flavin mononucleotide.
Where [3] appears, read: designed as: ON switch for flavin mononucleotide, no ligand.
[4] abbreviates: ligand present: flavin mononucleotide, designed as: ON switch for flavin mononucleotide.

“AUAUCUCUAUUAGUUCCAAUACGAACAUGAGGAUCACCCAUGUAGGAUAUGCUAGAAGUUGUGUUGCAGAAGGACAUGUACCUU”: the “apparent Kd” value under setting [1] was 0.0117 µM and the “apparent Kd” value under setting [2] was 0.0258 µM.
For “GUCGUUUCUGAGGAUAUUAUUUUUUUCGAUUGAUAAGAAGGCAGUACAUGAGGAUCACCCAUGUGGGUUGUCUG”, in that order: 0.03 µM and 0.0973 µM.
“GGAUCCAACACAGGAUAUGCUGGACUUUGUCCAGCAGAAGGGUGAAGGACAUGAGGAUCACCCAUGUGGAUCCAUAUAUUUAAU”: the “apparent Kd” value under setting [3] was found to be 0.324 µM and the “apparent Kd” value under setting [4] came to 0.0278 µM.
For “AAAACUCAGAUAGGAUAUAUAGGAUAACUUAAGACCUAACAUGAGGAUCACCCAUGUGAUUAUUCGUAGAAGGAUCAUUGAACC”, in that order: 0.24 µM and 0.238 µM.
“AAAAUACAUGAGGAUCACCCAUGUCAGGAUAUGCUAAAAAAAAAAUUAAAAAAAAAAUGUAGAAGGGACUAAAA”: the “apparent Kd” value is 0.099 µM under setting [1] and 0.106 µM under setting [2].
As for “CCAUGCGGAUGAGGAUAUUCAUCCAUGAGGAUAGAAGAAGGCAUACAUGAGGAUCACCCAUGUAUACGCAUGAGGAUCCCUUAC”, the “apparent Kd” value worked out at 0.0273 µM under setting [1] and 0.0223 µM under setting [2].
Consider “UCAACCAGCGCCGGUUAAACAUGAGGAUCACCCAUGUACUCCAGAAGGCCGCCCAAGAACGGAGUGGAGGAUAUGGAGGUUCUC”, for which the “apparent Kd” value reads like this: under setting [3], 0.0468 µM; under setting [4], 0.0387 µM.
In the case of “UAAAAGUGAGGAUAUGCGAAGGCGUCUGAUAGACGAGGCUAGCAGAAGGCACAUGAGGAUCACCCAUGUGGGAU”, the “apparent Kd” value under setting [1] was 0.0897 µM and the “apparent Kd” value under setting [2] came out at 0.152 µM.
On to “UGUUGAUAGCAGAAGGACAUGAGGAUCACCCAUGUAAGGUUACAAAUAUAUGUAGGAUAUGCUAUUGACUAAGAGUGAGCGUUC”, for which the “apparent Kd” value under setting [1] came out at 0.00888 µM and the “apparent Kd” value under setting [2] was 0.0395 µM.
For “UUUUAACAUGAGGAUCACCCAUGUGAGGAUAUCGAAAUUUAUAUUUAUAUUUAUUAAACGAGAAGGCACAUUUU”, in that order: 0.0702 µM and 0.1 µM.
For “AAGUAGAUCCGAGGAUAUACAAUCCGGAAACGGUACAUGAGGAUCACCCAUGUAGAAGGCGGAUCUACAGGUACUAAAGUACCG”, in that order: 0.00633 µM and 0.00945 µM.
Take “AUAGCAUACCGAGGAUAUUCAUAUAAUAAAUAAACAUGAGGAUCACCCAUGUGGCGAAAGCCUAGGGAGAAGGCGGAAUGCUAA”: the “apparent Kd” value turned out to be 0.218 µM under setting [3] and 0.0233 µM under setting [4].
As for “GCAUGCGAUAAUAUGUCUGAGGGCAGAAGGCACAUGAGGAUCACCCAUGUAACGAUCUCUUCAAGUGAGGAUAUGUGCUCAUUG”, the “apparent Kd” value came to 0.034 µM under setting [1] and 0.0852 µM under setting [2].
For “ACAUGAGGAUCACCCAUGUGAAAAGAAUGGCUGACACAGAGAUAGGAUAUAUGUGCAUAUCAAACAUAGAAGGGUCAUGACUGG”, in that order: 0.0303 µM and 0.0302 µM.
As to “CACGGAUAGUAGAAGGGUGACAUGAGGAUCACCCAUGUACUUAUGUAGGUAUUACUAUAUAAUUCACAGGAUAUACUAUCCGUG”, the “apparent Kd” value by setting is: under setting [3], 0.794 µM; under setting [4], 0.0903 µM.
“CAAAGUUGGUAAGGAUAUCCCACAUUAUUCUGGCCCGUGCAAGCUACAUGAGGAUCACCCAUGUGGGAGAAGGUGCGUUAAAGA”: the “apparent Kd” value was found to be 0.022 µM under setting [1] and 0.0337 µM under setting [2].
As for “UUGGACGUCGAAGGAUAUGUAGGAUAUUCCUACAUGAGGAUCACCCAUGUUGACAUGGAAGAAGGACAGAAGGACGAUGUCCAU”, the “apparent Kd” value by setting is: under setting [3], 0.479 µM; under setting [4], 0.00678 µM.
Take “CUAAAUCAUGUAGGAUAUGCAUGGCGAAGCUACGCAGAAGGACAUGAGGAUCACCCAUGUCUGUCCGUCUGCGUACAGACGGAC”: the “apparent Kd” value is, setting by setting: under setting [1], 0.0204 µM; under setting [2], 0.115 µM.
For “AAAGGACGAGGAUAUACAUGAGGAUCACCCAUGUAAGAAGCAUAAUAAAAUAACUUAUGUAGAAGGCGUCCAAA”, in that order: 0.0205 µM and 0.0844 µM.
Regarding “GCACGAGACUAAGGAUAUGGUGUACCUACAUGAAACAUGAGGAUCACCCAUGUAGUAAGUAUGAUUCAGAAGGUAGAGACGUGC”, the “apparent Kd” value under setting [3] came to 0.0304 µM and the “apparent Kd” value under setting [4] was 0.0183 µM.
For the sequence “GAUCCUUCUGUUAGGAUAUGCUUUGGGCUUCCGCAGCAGAAGGAACAUGAGGAUCACCCAUGUUCGAUGCCGUC”, the “apparent Kd” value is, setting by setting: under setting [1], 0.0604 µM; under setting [2], 0.0599 µM.
Take “GAAGCUAUCGGAGGAUAUUCAUAGCCGAAAGGCACAUGAGGAUCACCCAUGUGCGGAAACGCUUGGGAGAAGGCCGAUAGCUUC”: the “apparent Kd” value amounted to 0.0254 µM under setting [3] and 0.0147 µM under setting [4].
With “AACAGUACAGGAUAUACAUGAGGAUCACCCAUGUGAGAAUUAAGUGGCGUACCACAAUGUAGAAGGGUACUGGA”, the “apparent Kd” value reads like this: under setting [1], 0.0774 µM; under setting [2], 0.0655 µM.
For “ACUGUUUGAUUCCUCUUAUACAUGAGGAUCACCCAUGUUAUCGAGGAUAUGCAUUAGAGUGUUUGGCAGAAGGCGAUGUAAUUG”, in that order: 0.0069 µM and 0.0234 µM.
For the sequence “GUAACAUGAGGAUCACCCAUGUCGUGCUAGAUGAGUUCUGGUGAGGAUAUACAUGGUAAAUAACUGUAGAAGGUGCUGGGUACA”, the “apparent Kd” value stood at 0.159 µM under setting [3] and 0.167 µM under setting [4].
On to “CGUAUGUCAGGAUAUGCGUAUGCCGCCCAGGACAGGCGGCAGCAGAAGGGACAUGAGGAUCACCCAUGUUCGGG”, for which the “apparent Kd” value was determined as 0.0683 µM under setting [1] and 0.0595 µM under setting [2].
For “UCGACGAAAGUCGAACGAUGUAGCAGAAGGACAUGAGGAUCACCCAUGUCAGCUGUAACAGCCAUGUAGGAUAUGCUACAUCGU”, in that order: 0.00451 µM and 0.00553 µM.
Turning to “GUUUCGGGAGGAUAUGCGUGGAUUGUUCUCGUAUGUUGUUUACAUGAGGAUCACCCAUGUAGAAGGUCUGGAGC”, the “apparent Kd” value reads like this: under setting [1], 0.17 µM; under setting [2], 0.136 µM.
For “AAUAUGAGCUGGUUUAAAUCCUAAACAUGAGGAUCACCCAUGUAGGAUAUCAGCACGAUAAGUGCUGAGAAGGACAUCCAGCUC”, in that order: 0.0151 µM and 0.0152 µM.
For the sequence “CGUCUAUGCCAGAAGGCAUGAAACAUGAGGAUCACCCAUGUCAAAGACAUGAGGAUAUGGCAUAGACGAAAAGUGCGAAAGCAC”, the “apparent Kd” value by setting is: under setting [3], 0.00432 µM; under setting [4], 0.00327 µM.
With “AUACAUGAGGAUCACCCAUGUUACUGGGUCUAUAUAGAACGUAGAAGGAUGUAUUUACACAUAACAUAGGAUAUACUUUAUAGU”, the “apparent Kd” value under setting [1] was determined as 0.0552 µM and the “apparent Kd” value under setting [2] turned out to be 0.0419 µM.
In the case of “GGGCCCGGAGGAUAUACAAUGGGCUCGGGAAACUGGGUCUUACAUGAGGAUCACCCAUGUAGAAGGCCGGGCCC”, the “apparent Kd” value reads like this: under setting [1], 0.0189 µM; under setting [2], 0.0234 µM.
With “AUUUAAUUUAAUAAGAUCACAUGAGGAUCACCCAUGUAUAUAUAGGAUAUCAGCUCGUGUAGAGCUGAGAAGGAUAUAUACAUG”, the “apparent Kd” value under setting [1] was 0.055 µM and the “apparent Kd” value under setting [2] worked out at 0.0552 µM.
For “AGUCGGAGCAGAGGAUAUUACAUGAGGAUCACCCAUGUAUUAAAUGGAAGCUGGAAACAGCAAUGUAAGAAGGCUGCUCCGACA”, in that order: 0.0624 µM and 0.284 µM.
For “GGAUGUCAAAGACAUCCAUAACGAACAUGAGGAUCACCCAUGUAGGAUAUGCUACUCAAAGAGUAGCAGAAGGACAUGUGCCUU”, in that order: 0.0336 µM and 0.269 µM.
For “AAAAAGUUAGGAUAUACAUGAGGAUCACCCAUGUACAUAUAUGGAGAAAAAAACAGUAGUAGAAGGGACAAAAA”, in that order: 0.0256 µM and 0.0351 µM.
With “CGCAACUCUUCUCAUGUAAACAUGAGGAUCACCCAUGUAAUGAGAAGGAGGAAGAAGAGAGAUUCCUAGGAUAUCAGAGUUGCG”, the “apparent Kd” value came to 0.00541 µM under setting [1] and 0.00552 µM under setting [2].
For “GCCUUAUCGGUCAGGAUAUACACCCGUCACUCCUUGUAGAAGGGACAUGAGGAUCACCCAUGUACAUUACAUUG”, in that order: 0.0313 µM and 0.0281 µM.
For “CAGCUGAAUGUGAGGAUAUGUCUAGCUUCGGCUAGACAGAAGGCACAUGAGGAUCACCCAUGUCUCAACAGCUG”, in that order: 0.0367 µM and 0.488 µM.
In the case of “AUAUCCAAUCAAGGAUAUGUAUUAAAGAUUUGAAAACAUGAGGAUCACCCAUGUAUAUGGUGGGAACAGAAGGUGAAUAAGUAA”, the “apparent Kd” value is, setting by setting: under setting [1], 0.14 µM; under setting [2], 0.164 µM.
Turning to “UCUGCAUAGUCAGGAUAUGCAAAGUAAGCUAUGGAAACAUAGCUUACAACAUGAGGAUCACCCAUGUAGAAGGGACUGUGCAGA”, the “apparent Kd” value was found to be 0.0141 µM under setting [1] and 0.013 µM under setting [2].
For “AAGUAAGGAGGAUAUACGUCAUAGACCGCAAUAUGUCAUAGACAUGAGGAUCACCCAUGUAGAAGGCUUUAACA”, in that order: 0.0347 µM and 0.0262 µM.
For “CUUGAUCUUGUCAGGAUAUACCUGCCUAGUUGGAGGUAGAAGGGACAUGAGGAUCACCCAUGUAGCCAACCGAC”, in that order: 0.0169 µM and 0.0192 µM.
For the sequence “GGUACCAUCACAGGAUAUGCUUUCCUUUGGGAAGCAGAAGGGUGUAACAUGAGGAUCACCCAUGUGGUGCCAGGGCGUGAGCCC”, the “apparent Kd” value is, setting by setting: under setting [3], 0.47 µM; under setting [4], 0.0426 µM.
For “UCCUGGCGAGGAUAUACAAAGUUUUUCACGUUUUGUUUCGAACAUGAGGAUCACCCAUGUAGAAGGUGCUACUG”, the “apparent Kd” value was determined as 0.0626 µM under setting [1] and 0.0528 µM under setting [2].
“AAGACAUGAGGAUCACCCAUGUAAAGACCGGUCGAUCAAUGUGAGGAUAUUCCAUAAUUGAUAGGGAAGAAGGCACUGGGUUGA”: the “apparent Kd” value reads like this: under setting [3], 0.177 µM; under setting [4], 0.13 µM.
Turning to “UUAUUUUAAUGAGGAUAUAUACAACAUGAGGAUCACCCAUGUACCCAUGUAGUAGAAGGCAUAAUUUUUGAUAAUAACAUAACU”, the “apparent Kd” value by setting is: under setting [3], 0.0495 µM; under setting [4], 0.0316 µM.
For “GUAACAUGAGGAUCACCCAUGUAUAGAACACUCAAUAGAUUUGAGGAUAUAGUGGAAUUUACACACUAGAAGGCAGUGGGUGCA”, in that order: 0.181 µM and 0.253 µM.

Usually apparent Kd stands for the concentration giving half-maximal binding under the conditions of the assay.
